From ChEMBL document CHEMBL1641380, “Novel tetrahydropyrido[3,2-c]pyrroles as 5-HT(7) antagonists” (Bioorg Med Chem Lett, 2011)
Active and inactive are the calls of the source. The rule behind the calls is not given here.

Key:
[1] = molecular target: 5-hydroxytryptamine receptor 7 (Rattus norvegicus, UniProt P32305); assay: Displacement of [3H]5-CT from rat recombinant 5HT7 receptor expressed in HEK293 cells after 60 mins; assay type: cell-based
Summary of the method: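 Membranes from HEK-293 cells stably expressing rat 5-HT7 incubated 60 min at room temperature with 1 nM [3H]5-CT and increasing test compound; rapid filtration, radioactivity counted. IC50 from nonlinear sigmoidal fits, Ki by Cheng-Prusoff. Means of three experiments in triplicate, SEM; final DMSO ≤0.4%.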

[2] = molecular target: 5-hydroxytryptamine receptor 7 (Homo sapiens, UniProt P34969); assay: Binding affinity to 5HT7 receptor
[3] = molecular target: 5-hydroxytryptamine receptor 7 (Rattus norvegicus) (UniProt P32305); assay: Antagonist activity at rat recombinant 5HT7 receptor expressed in HEK293 cells assessed as decrease of 5-CT-induced increase of cAMP level after 20 mins by competitive immunoassay
[4] = Binding affinity to adrenergic alpha1 receptor
[5] = Drug level in rat brain at 10 mg/kg, ip after 1 hr; assay type: ADME, organism-based; parameters: dose 10 mg/kg, route intraperitoneal; settings: read-out: Drug uptake
Summary of the method: (§1)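 Rats dosed 10 mg/kg intraperitoneally; brain and plasma compound concentrations measured 1 h after dosing.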

[6] = Drug level in rat plasma at 10 mg/kg, ip after 1 hr; assay type: ADME, organism-based; parameters: dose 10 mg/kg, route intraperitoneal; settings: read-out: Drug uptake; summary of the method: as §1
Rattus norvegicus = assay: Inhibition of 5-CT-induced hypothermia in rat at 10 mg/kg, ip; assay type: functional, organism-based; parameters: dose 10 mg/kg
Summary of the method: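 Conscious rats given test compound intraperitoneally at 10 mg/kg; antagonism of hypothermia induced by the 5-HT7 agonist 5-CT assessed.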

Sequence of 5-hydroxytryptamine receptor 7 (Rattus norvegicus, UniProt P32305) (P32305 whole entry): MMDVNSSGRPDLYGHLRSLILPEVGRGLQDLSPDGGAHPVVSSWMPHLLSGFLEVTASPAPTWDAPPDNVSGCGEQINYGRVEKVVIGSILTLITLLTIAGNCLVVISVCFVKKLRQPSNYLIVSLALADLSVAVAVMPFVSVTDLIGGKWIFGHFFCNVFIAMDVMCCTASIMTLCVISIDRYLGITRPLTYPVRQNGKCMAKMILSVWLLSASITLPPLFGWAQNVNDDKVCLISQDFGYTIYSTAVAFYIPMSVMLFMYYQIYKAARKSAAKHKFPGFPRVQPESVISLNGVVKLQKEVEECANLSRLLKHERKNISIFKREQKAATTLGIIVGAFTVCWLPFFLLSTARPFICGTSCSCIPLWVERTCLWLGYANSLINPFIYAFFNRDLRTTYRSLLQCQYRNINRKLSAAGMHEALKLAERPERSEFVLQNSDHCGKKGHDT
Sequence of 5-hydroxytryptamine receptor 7 (Rattus norvegicus) (P32305 whole entry): as above
Sequence of 5-hydroxytryptamine receptor 7 (Homo sapiens, UniProt P34969) (P34969 whole entry): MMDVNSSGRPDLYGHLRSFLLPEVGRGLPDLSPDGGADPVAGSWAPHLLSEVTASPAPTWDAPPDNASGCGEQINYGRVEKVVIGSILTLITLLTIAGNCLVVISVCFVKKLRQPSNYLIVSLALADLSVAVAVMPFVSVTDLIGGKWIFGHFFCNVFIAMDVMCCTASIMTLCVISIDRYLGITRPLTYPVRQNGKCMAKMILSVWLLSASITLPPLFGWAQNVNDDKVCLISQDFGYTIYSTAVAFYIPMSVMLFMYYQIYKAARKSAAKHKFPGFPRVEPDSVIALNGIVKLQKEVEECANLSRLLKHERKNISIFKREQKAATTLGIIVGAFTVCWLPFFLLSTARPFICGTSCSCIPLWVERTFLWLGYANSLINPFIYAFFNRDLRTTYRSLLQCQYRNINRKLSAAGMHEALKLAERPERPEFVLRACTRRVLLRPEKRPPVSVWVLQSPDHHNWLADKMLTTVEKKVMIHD

Row | Compound | Ki [1] [nM] | further results
1 | FC(F)(F)Oc1ccc(-c2cn(Cc3ccccc3)c3c2CNCC3)cc1 | 10000 | –
2 | Clc1ccc(-c2nn(Cc3ccccc3)c3c2CNCC3)cc1 | – | Ki [2]: 14 nM
3 | Oc1ccc(-c2cn(Cc3ccccc3)c3c2CNCC3)cc1 | 10000 | –
4 | Clc1cccc(-c2cn(Cc3ccccc3)c3c2CNCC3)c1 | 10000 | –
5 | Fc1ccc(-c2cn(Cc3ccccc3)c3c2CNCC3)cc1 | 45 | –
6 | O=[N+]([O-])c1ccc(-c2cn(Cc3ccccc3)c3c2CNCC3)cc1 | 450 | –
7 | Fc1cccc(-c2cn(Cc3ccccc3)c3c2CNCC3)c1 | 2730 | –
8 | FC(F)(F)c1ccc(-c2cn(Cc3ccccc3)c3c2CNCC3)cc1 | 167 | –
9 | Clc1ccc(-c2cn(Cc3ccccc3)c3c2CNCC3)c(Cl)c1 | 2070 | –
10 | Clc1ccc(Cn2cc(-c3ccccc3)c3c2CCNC3)cc1 | 753 | –
11 | Clc1cccc(Cn2cc(-c3ccccc3)c3c2CCNC3)c1 | 6600 | –
12 | Clc1ccccc1Cn1cc(-c2ccccc2)c2c1CCNC2 | 2290 | –
13 | c1ccc(Cn2cc(-c3ccccc3)c3c2CCNC3)cc1 | 220 | pKb [3]: 6.7
14 | COc1ccc(-c2cn(Cc3ccccc3)c3c2CNCC3)cc1 | 290 | –
15 | CCN1CCc2c(c(-c3ccc(Cl)cc3)cn2Cc2ccccc2)C1 | 250 | –
16 | CC(C)(C)c1ccc(-c2cn(Cc3ccccc3)c3c2CNCC3)cc1 | 10000 | –
17 | CC(C)N1CCc2c(c(-c3ccc(Cl)cc3)cn2Cc2ccccc2)C1 | 370 | –
18 | Clc1ccc(-c2cn(Cc3cccc(Cl)c3)c3c2CNCC3)cc1 | 533 | –
19 | Clc1ccc(-c2cn(Cc3ccccc3)c3c2CNCC3)cc1Cl | 4470 | –
20 | Clc1ccc(-c2cn(Cc3ccccc3)c3c2CNCC3)cc1 | 107 | pKb [3]: 7.2
21 | Cc1ccc(-c2cn(Cc3ccccc3)c3c2CNCC3)cc1 | 35 | Activity [4]: 5 nM; concentration at 1 h [5]: 27 µM; concentration at 1 h [6]: 3000 nM; Activity (Rattus norvegicus): Active; pKb [3]: 7.6
22 | CN1CCc2c(c(-c3ccc(Cl)cc3)cn2Cc2ccccc2)C1 | 36 | –
